Screens deposited in PubChem BioAssay by Johns Hopkins Ion Channel Center.
RGS4 act: RGS4 potentiators or activators, primary screen, cell-based, HEK293 M3R inducible RGS4, calcium flux. carbachol calcium flux Fluo4; hits give low values. B-score at 10 µM. 0.92% of 310,000 active. AID 463111, 2010;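 active means B-score of the integrated calcium signal more than 4 SD below the library mean, with starting fluorescence not abnormally high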;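 further: negative B-score means reduced calcium response which marks RGS4 activation or potentiation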
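System – HEK293 FlpIn-TREx cells, stable M3R, doxycycline-inducible RGS4 · Reagent – ECmax carbachol challenge · Times – compound preincubation 20 min at room temperature before agonist · Technique – Fluo4 fluorescence kinetic imaging of calcium · Measure – B score of integrated Fluo4 ratio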
RGS4 block: RGS4 inhibitors, primary screen, cell-based, HEK293 M3R inducible RGS4, calcium flux; Fluo-4 calcium flux; hits give high values; triggered by carbachol at its EC20; B-score at 10 µM; 0.45% of 310,000 active; AID 463165, 2010; Regulator of G-protein signaling 4 (Homo sapiens), P49798;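 active means B-score, a plate-corrected calcium signal, over three deviations above library mean, with baseline fluorescence within five deviations of library mean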;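 further: RGS4 expression induced by doxycycline in cells with stable M3 receptor; B-score is computed from the integrated fluorescence ratio over baseline after carbachol; higher B-score means a larger calcium signal and so more RGS4 inhibition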
Target sequence (P49798 whole entry, looked up): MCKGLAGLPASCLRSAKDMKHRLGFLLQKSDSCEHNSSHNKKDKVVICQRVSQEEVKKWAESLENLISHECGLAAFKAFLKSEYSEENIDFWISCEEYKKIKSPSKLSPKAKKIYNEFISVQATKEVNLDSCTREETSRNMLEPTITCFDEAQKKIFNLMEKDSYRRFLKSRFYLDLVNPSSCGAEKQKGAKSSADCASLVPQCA
MrgX1 antag: antagonists of human MrgX1 receptor, primary screen, HEK293 cells, Fluo-4 calcium flux | BAM8-22 antagonism; hits give low values | 1.3% of 310,000 active | B-score at 10 µM;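 active means calcium-response B-score plate-corrected more than 3 library SD below zero, starting fluorescence within 5 deviations, no agonist response on first addition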;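 further: peak minus trough fluorescence over baseline after final BAM8-22 challenge near maximal dose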
Target sequence (Q96LB2 whole entry, looked up): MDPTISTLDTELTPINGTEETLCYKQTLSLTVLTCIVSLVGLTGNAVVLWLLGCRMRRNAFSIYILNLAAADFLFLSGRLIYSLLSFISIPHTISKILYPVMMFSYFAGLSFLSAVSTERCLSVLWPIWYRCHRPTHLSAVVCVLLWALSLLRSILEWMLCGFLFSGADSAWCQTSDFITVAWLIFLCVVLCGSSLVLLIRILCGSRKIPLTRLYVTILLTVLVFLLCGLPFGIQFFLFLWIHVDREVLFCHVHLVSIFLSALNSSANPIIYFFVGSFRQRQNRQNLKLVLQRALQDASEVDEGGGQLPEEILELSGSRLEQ
MrgX1 ag: agonists of human MrgX1 receptor, primary screen, HEK293 cells, Fluo-4 calcium flux; Mas-related G-protein coupled receptor member X1 (Homo sapiens), Q96LB2; Fluo-4 calcium fluorescence, agonist mode; hits give high values; B-score at 10 µM; 0.44% of 310,000 active; AID 588627, 2011;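 active means calcium response B-score plate-corrected fluorescence ratio at least 3 library SD, with starting fluorescence B-score inside 5 SD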
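Material: MrgX1-expressing HEK293 cells / Dosing: compound as first of three additions / Incubation: overnight seeding, then 1 h dark dye loading / Signal: Fluo-4 NW calcium fluorescence / Evaluation: B-scored fluorescence response ratio / Benchmarks: positive and negative control wells on each plate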
MrgX1 allo act: positive allosteric modulators of MrgX1, primary screen, HEK293 cells, Fluo-4 calcium flux; Mas-related G-protein coupled receptor member X1 (Homo sapiens), Q96LB2; FDSS; hits give high values; B-score at 10 µM; 0.63% of 310,000 active; AID 588675, 2011;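 active means plate-corrected calcium response at least 3 library SD above typical, normal starting fluorescence, not activating the receptor alone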;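 further: compound read alongside a low EC10 to EC30 dose of BAM8-22 agonist; peak minus trough fluorescence over baseline measured at the second addition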
MrgX1 antag conf: MrgX1 receptor antagonists, duplicate retest, confirmation, HEK293 cells, Fluo-4 calcium flux; shares compounds with MrgX1 antag; BAM8-22 calcium flux; hits give low values; remaining BAM8-22 calcium response % of control (hits give low values), % at 10 µM; 19% of 2,300 active;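 active means remaining agonist calcium response no higher than 100% minus 3 SD of agonist-only control wells, with starting fluorescence near control levels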;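 further: agonist BAM8-22 given at a near maximal EC90 to ECmax level; peak minus minimum fluorescence divided by baseline after agonist addition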
HEK293 Ca flux: nonspecific calcium signal in parental HEK293, confirmation, counter-screen for MrgX1 antagonist project, parental HEK293 cells, Fluo-4 calcium flux | 2% of 4,000 active | shares compounds with MrgX1 antag | Fluo-4 calcium fluorescence, FDSS | fluorescence ratio F(max-min)/F0 at 10 µM;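 active means duplicate-averaged calcium fluorescence ratio at least three times the standard deviation of buffer wells, a nonspecific response in parental cells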
HEK293 Ca counter: calcium response in parental HEK293 cells, primary screen, counter-screen for MrgX1 allosteric activator project, cell-based, Fluo-4 calcium flux, duplicate; shares compounds with MrgX1 antag; Fluo-4 fluorescence ratio; hits give high values; fluorescence ratio F(max-min)/F0 at 10 µM; 0.4% of 4,000 active; AID 624114, 2012;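 active means calcium fluorescence ratio, averaged over duplicates, at least 3 SD of the buffer-well ratio, meaning a nonspecific response in receptor-free cells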;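 further: untransfected parental HEK293 lacking MrgX1 used as counterscreen for MrgX1 allosteric activators; fluorescence change taken during the second addition on a kinetic imager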
HEK293 Ca cntr2: calcium response in parental HEK293 cells, primary screen, counter-screen for MrgX1 agonist project, cell-based, Fluo-4 calcium flux, duplicate, agonist mode; shares compounds with MrgX1 antag; Fluo-4 calcium fluorescence (FDSS); hits give high values; fluorescence ratio F(max-min)/F0 at 10 µM; 8.7% of 4,000 active; AID 624115, 2012;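 active means calcium fluorescence ratio at least three times the spread of buffer wells, meaning a non-specific response in parental cells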
Starred values were filed as active, the others as inactive; i = inactive; . = no result shown. Most compounds without a hit are left out; they make up all but 3.5% or so of the library.

SMILES | RGS4 act | RGS4 block | MrgX1 antag | MrgX1 ag | MrgX1 allo act | MrgX1 antag conf | HEK293 Ca flux | HEK293 Ca counter | HEK293 Ca cntr2
CSc1ncccc1C(=O)Nc1nnc(C2CC2)s1 | i | i | -4.6* | i | i | i | i | i | i
O=C(COc1ccccc1)Nc1cccc(-c2nc3cc4ccccc4cc3[nH]2)c1 | i | i | -5.1* | i | i | 78%* | i | i | i
O=S(=O)(Cc1cc(NCc2ccccc2)nc(-c2ccccn2)n1)c1ccccc1 | i | i | -5.7* | i | i | 86%* | i | i | i
O=C1c2cnccc2CN1Cc1ccccc1 | i | i | -5.3* | i | i | i | i | i | i
CC(C)c1nnc(NC(=O)c2nc(S(=O)(=O)Cc3ccccc3)ncc2Cl)s1 | i | i | -5.3* | i | i | 81%* | i | i | i
O=C(CSc1nc2scc(-c3ccccc3)c2c(=O)[nH]1)N1CCOCC1 | i | i | -9.1* | i | i | i | i | i | i
Cc1ccc(NC(=O)N2CCN(C(=O)C3CCCO3)CC2)cc1 (configuration not stated) | i | i | -5.9* | i | i | i | i | i | i
Nc1ccccc1C(=O)NC1CCCNC1=O (configuration not stated) | i | i | i | i | i | . | . | . | .
Cc1ccc(Cl)cc1N1CCN(C(=O)CN(C2CCCCC2)S(C)(=O)=O)CC1 | i | i | -12* | i | i | i | i | i | i
Cc1cc(=O)n2c3ccccc3n(CC(O)CN3CCCC3)c2c1C#N (configuration not stated) | i | i | -5.3* | i | i | i | i | i | i
COc1cc(CN2CCN(C(=O)c3ccccc3F)CC2)cc(OC)c1OC | i | i | i | i | i | . | . | . | .
COC(=O)C1=C(C)NC(=O)C1(Nc1ccc(Cl)cn1)C(F)(F)F (configuration not stated) | i | i | -4.6* | i | i | i | i | i | i
CN(C[C@@H](CC1CCCCC1)N(C[C@H](Cc1ccccc1)N(CCc1ccccc1)N=O)N=O)N=O | i | i | i | i | i | . | . | . | .
COCc1nc(-c2ccc(-c3ccc(OC)cc3)nc2OC)no1 | i | i | -11* | i | i | i | i | i | i
Cc1ccccc1OC1C(=O)N(Cc2ccc3c(c2)OCO3)C1c1sccc1C (configuration not stated) | i | i | i | i | i | . | . | . | .
CC1CCCC(C)N1C(=O)CSCc1ccc(Cl)cc1 (configuration not stated) | i | i | -4.7* | i | i | i | i | i | i
O=C(Nc1cc(Cl)cc(Cl)c1)c1ccno1 | i | i | -4.5* | i | i | i | i | i | i
CC(=O)Nc1cccc(NC(=O)Nc2cccc(Cl)c2C)c1 | i | i | -5.5* | i | i | i | i | i | i
COc1ccc(C)cc1NC(=O)CCC(=O)Nc1nnc(C2CCCCC2)s1 | i | i | i | i | i | . | . | . | .
COCCn1nnnc1C(c1ccc(C(F)(F)F)cc1)N1CCOCC1 (configuration not stated) | i | i | -5.6* | i | i | i | i | i | i
COc1ccc(OC)c(N2C(=O)CC(Cc3ccc(Cl)cc3)C2=O)c1 (configuration not stated) | i | i | -4.5* | i | i | i | i | i | i
O=C(OCCNc1ccc(C(F)(F)F)cc1[N+](=O)[O-])c1cc2ccccc2oc1=O | i | i | i | i | i | . | . | . | .
CCCn1c(-c2nonc2N)nc2ccccc21 | i | i | -8.3* | i | i | i | i | i | i
COc1ccc(-c2nc3ccccc3c(=O)n2CCOc2c(C)cccc2C)cc1 | i | i | -4.6* | i | i | i | 0.2* | i | i
Cc1nc(Cc2nnc(SC(C)C(=O)Nc3cccc(C#N)c3)o2)cs1 (configuration not stated) | i | i | -5.9* | i | i | i | i | i | i
SMILES | RGS4 act | RGS4 block | MrgX1 antag | MrgX1 ag | MrgX1 allo act | MrgX1 antag conf | HEK293 Ca flux | HEK293 Ca counter | HEK293 Ca cntr2
COc1ccc(N2CC(C(=O)Nc3cccc(S(=O)(=O)N4CCCC4)c3)CC2=O)c(OC)c1 (configuration not stated) | i | i | -9* | i | i | i | i | i | i
CC(NC(N)=O)C(=O)OCc1ccc(Cl)cc1Cl (configuration not stated) | i | i | -8.2* | i | i | i | i | i | i
CSc1cccc(NC(=S)N(CCC(C)C)C2CCN(C(C)=O)CC2)c1 | i | i | i | i | i | . | . | . | .
COc1cc(/C(C)=N/N2CCN(c3ccccc3OC)CC2)ccc1O | i | i | i | i | i | . | . | . | .
CN(C(=O)c1cccs1)c1ccccc1C(=O)O | i | i | -5.7* | i | i | i | i | i | i
COc1ccc(CCNC(=O)Nc2ccc(F)cc2F)cc1OC | i | i | i | i | i | . | . | . | .
CC(C)c1cc(O)c(-c2ccccc2)c(=O)n1-c1ccc(Cl)cc1 | i | i | i | i | i | . | . | . | .
O=C(NC(=S)Nc1ccccc1N1CCOCC1)c1cccs1 | i | i | -4.7* | i | i | i | i | i | i
CCn1c(-c2csc(-c3ccc(Cl)cc3)n2)n[nH]c1=S | i | i | -6* | i | i | i | i | i | i
CN(Cc1nc(-c2ccc3c(c2)OCO3)no1)CC1(N2CCOCC2)CCCCC1 | i | i | i | i | i | . | . | . | .
c1ccc(CSc2nnc(Cc3ccccn3)o2)cc1 | i | i | -7.8* | i | i | i | i | i | i
